Measurements from ChEMBL document CHEMBL1149164, “Design of potent and selective agonists for the human vasopressin V1b receptor based on modifications of [deamino-cys1]arginine vasopressin at position 4” (J Med Chem, 2004).
Bridge positions count the residues as written; N and C are the ends. Square brackets hold non-standard residues; d marks the D form. Peptide text beside a SMILES is read from it. Cha = N[C@@H](CC1CCCCC1)C(=O)O; Mpa = O=C(O)CCS

How the values were obtained:
Vasopressin V2 receptor = Vasopressin V2 receptor (Homo sapiens, UniProt P30518); assay: Binding affinity against human vasopressin V2 receptor was determined by using plasma membranes from CHO cells stably transfected with VP/OT receptors; assay type: cell membranes
Procedure, shortened: (§1)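 Competition binding on plasma membranes from stably transfected CHO cells (human receptors). Membranes (1–20 µg protein) incubated 60 min at 30 °C in 50 mM Tris-HCl pH 7.4, 3 mM MgCl2, 1 mg/mL BSA, leupeptine, 0.1 mM PMSF, with 0.5–3 nM [3H]AVP and increasing analogue; nonspecific binding with 1 µM AVP.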

Vasopressin V1a receptor = Vasopressin V1a receptor (Homo sapiens, UniProt P37288); assay: Binding affinity against human vasopressin V1a receptor was determined by using plasma membranes from CHO cells stably transfected with VP/OT receptors; assay type: cell membranes; procedure, shortened: as §1
Chain of Vasopressin V1a receptor (P37288 whole entry): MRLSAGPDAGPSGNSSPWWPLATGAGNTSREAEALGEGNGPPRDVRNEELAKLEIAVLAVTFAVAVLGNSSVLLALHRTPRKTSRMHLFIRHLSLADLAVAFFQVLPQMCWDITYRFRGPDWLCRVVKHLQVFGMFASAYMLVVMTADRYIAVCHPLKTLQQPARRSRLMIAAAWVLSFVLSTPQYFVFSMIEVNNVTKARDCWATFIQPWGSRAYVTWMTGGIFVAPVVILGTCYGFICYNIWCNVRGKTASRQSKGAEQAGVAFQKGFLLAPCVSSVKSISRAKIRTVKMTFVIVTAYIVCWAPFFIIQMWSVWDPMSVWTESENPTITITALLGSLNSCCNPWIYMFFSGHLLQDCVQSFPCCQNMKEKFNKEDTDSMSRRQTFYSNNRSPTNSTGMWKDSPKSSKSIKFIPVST

Chain of Vasopressin V2 receptor (P30518 whole entry): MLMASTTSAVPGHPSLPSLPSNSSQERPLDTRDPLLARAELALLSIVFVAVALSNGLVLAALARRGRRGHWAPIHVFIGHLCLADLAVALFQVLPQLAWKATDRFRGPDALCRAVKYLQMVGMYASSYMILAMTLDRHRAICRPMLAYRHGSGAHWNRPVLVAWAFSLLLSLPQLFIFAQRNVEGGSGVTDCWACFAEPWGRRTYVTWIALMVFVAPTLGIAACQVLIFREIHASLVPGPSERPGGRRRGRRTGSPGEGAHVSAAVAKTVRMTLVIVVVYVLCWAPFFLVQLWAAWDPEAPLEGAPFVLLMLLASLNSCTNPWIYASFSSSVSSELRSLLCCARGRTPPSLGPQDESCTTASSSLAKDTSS

SMILES | Ki (Vasopressin V2 receptor) [nM] | Ki (Vasopressin V1a receptor) [nM]
NC(=O)CNC(=O)[C@H](CCCN=C(N)N)NC(=O)[C@@H]1CCCN1C(=O)[C@@H]1CSSCCC(=O)N[C@@H](Cc2ccc(O)cc2)C(=O)N[C@@H](Cc2ccccc2)C(=O)N[C@@H](Cc2cccs2)C(=O)N[C@@H](CC(N)=O)C(=O)N1 (stereo in doubt) | 4420 | 63.3
NCCC[C@@H]1NC(=O)[C@H](Cc2ccccc2)NC(=O)[C@H](Cc2ccc(O)cc2)NC(=O)CCSSC[C@@H](C(=O)N2CCC[C@H]2C(=O)N[C@@H](CCCN=C(N)N)C(=O)NCC(N)=O)NC(=O)[C@H](CC(N)=O)NC1=O (stereo in doubt) | 1130 | 88
NCC[C@@H]1NC(=O)[C@H](Cc2ccccc2)NC(=O)[C@H](Cc2ccc(O)cc2)NC(=O)CCSSC[C@@H](C(=O)N2CCC[C@H]2C(=O)N[C@@H](CCCN=C(N)N)C(=O)NCC(N)=O)NC(=O)[C@H](CC(N)=O)NC1=O (stereo in doubt) | 568 | 36.3
NC(=O)CNC(=O)[C@H](CCCN=C(N)N)NC(=O)[C@@H]1CCCN1C(=O)[C@@H]1CSSCCC(=O)N[C@@H](Cc2ccc(O)cc2)C(=O)N[C@@H](Cc2ccccc2)C(=O)N[C@@H](Cc2ccccc2)C(=O)N[C@@H](CC(N)=O)C(=O)N1 (stereo in doubt) | 1070 | 80
CC[C@H](C)[C@@H]1NC(=O)[C@H](Cc2ccccc2)NC(=O)[C@H](Cc2ccc(O)cc2)NC(=O)CCSSC[C@@H](C(=O)N2CCC[C@H]2C(=O)N[C@@H](CCCN=C(N)N)C(=O)NCC(N)=O)NC(=O)[C@H](CC(N)=O)NC1=O | 9.9 | 16.8
CC(C)C[C@@H]1NC(=O)[C@H](Cc2ccccc2)NC(=O)[C@H](Cc2ccc(O)cc2)NC(=O)CCSSC[C@@H](C(=O)N2CCC[C@H]2C(=O)N[C@@H](CCCN=C(N)N)C(=O)NCC(N)=O)NC(=O)[C@H](CC(N)=O)NC1=O | 245 | 44.1
CC(C)[C@@H]1NC(=O)[C@H](Cc2ccccc2)NC(=O)[C@H](Cc2ccc(O)cc2)NC(=O)CCSSC[C@@H](C(=O)N2CCC[C@H]2C(=O)N[C@@H](CCCN=C(N)N)C(=O)NCC(N)=O)NC(=O)[C@H](CC(N)=O)NC1=O ([Mpa]YFVNCPRG-NH2; disulfide 1-6) | 1.2 | 11.4
N=C(N)NCCC[C@@H]1NC(=O)[C@H](Cc2ccccc2)NC(=O)[C@H](Cc2ccc(O)cc2)NC(=O)CCSSC[C@@H](C(=O)N2CCC[C@H]2C(=O)N[C@@H](CCCN=C(N)N)C(=O)NCC(N)=O)NC(=O)[C@H](CC(N)=O)NC1=O (stereo in doubt) | 131 | 54.2
NCCCC[C@@H]1NC(=O)[C@H](Cc2ccccc2)NC(=O)[C@H](Cc2ccc(O)cc2)NC(=O)CCSSC[C@@H](C(=O)N2CCC[C@H]2C(=O)N[C@@H](CCCN=C(N)N)C(=O)NCC(N)=O)NC(=O)[C@H](CC(N)=O)NC1=O (stereo in doubt) | 11200 | 463
C[C@@H]1NC(=O)[C@H](Cc2ccccc2)NC(=O)[C@H](Cc2ccc(O)cc2)NC(=O)CCSSC[C@@H](C(=O)N2CCC[C@H]2C(=O)N[C@@H](CCCN=C(N)N)C(=O)NCC(N)=O)NC(=O)[C@H](CC(N)=O)NC1=O | 13.7 | 21.8
NC(=O)CNC(=O)[C@H](CCCN=C(N)N)NC(=O)[C@@H]1CCCN1C(=O)[C@@H]1CSSCCC(=O)N[C@@H](Cc2ccc(O)cc2)C(=O)N[C@@H](Cc2ccccc2)C(=O)N[C@@H](Cc2c[nH]c3ccccc23)C(=O)N[C@@H](CC(N)=O)C(=O)N1 (stereo in doubt) | 80 | 75
NC(=O)CNC(=O)[C@H](CCCN=C(N)N)NC(=O)[C@@H]1CCCN1C(=O)[C@@H]1CSSCCC(=O)N[C@@H](Cc2ccc(O)cc2)C(=O)N[C@@H](Cc2ccccc2)C(=O)NCC(=O)N[C@@H](CC(N)=O)C(=O)N1 | 554 | 276
NC(=O)CNC(=O)[C@H](CCCN=C(N)N)NC(=O)[C@@H]1CCCN1C(=O)[C@@H]1CSSCCC(=O)N[C@@H](Cc2ccc(O)cc2)C(=O)N[C@@H](Cc2ccccc2)C(=O)N[C@@H](CO)C(=O)N[C@@H](CC(N)=O)C(=O)N1 (stereo in doubt) | 24.7 | 13
NC(=O)CNC(=O)[C@H](CCCN=C(N)N)NC(=O)[C@@H]1CCCN1C(=O)[C@@H]1CSSCCC(=O)N[C@@H](Cc2ccc(O)cc2)C(=O)N[C@@H](Cc2ccccc2)C(=O)N[C@@H](CC(N)=O)C(=O)N[C@@H](CC(N)=O)C(=O)N1 (stereo in doubt) | 50 | –
C[C@@H](O)[C@@H]1NC(=O)[C@H](Cc2ccccc2)NC(=O)[C@H](Cc2ccc(O)cc2)NC(=O)CCSSC[C@@H](C(=O)N2CCC[C@H]2C(=O)N[C@@H](CCCN=C(N)N)C(=O)NCC(N)=O)NC(=O)[C@H](CC(N)=O)NC1=O (stereo in doubt) | 1.5 | 2.9
NC[C@@H]1NC(=O)[C@H](Cc2ccccc2)NC(=O)[C@H](Cc2ccc(O)cc2)NC(=O)CCSSC[C@@H](C(=O)N2CCC[C@H]2C(=O)N[C@@H](CCCN=C(N)N)C(=O)NCC(N)=O)NC(=O)[C@H](CC(N)=O)NC1=O (stereo in doubt) | 36.8 | 19.7
NC(=O)CNC(=O)[C@H](CCCN=C(N)N)NC(=O)[C@@H]1CCCN1C(=O)[C@@H]1CSSCCC(=O)N[C@@H](Cc2ccc(O)cc2)C(=O)N[C@@H](Cc2ccccc2)C(=O)N[C@@H](CCC(=O)O)C(=O)N[C@@H](CC(N)=O)C(=O)N1 (stereo in doubt) | 1090 | 436
CCCC[C@@H]1NC(=O)[C@H](Cc2ccccc2)NC(=O)[C@H](Cc2ccc(O)cc2)NC(=O)CCSSC[C@@H](C(=O)N2CCC[C@H]2C(=O)N[C@@H](CCCN=C(N)N)C(=O)NCC(N)=O)NC(=O)[C@H](CC(N)=O)NC1=O (stereo in doubt) | 117 | 28.1
CCC[C@@H]1NC(=O)[C@H](Cc2ccccc2)NC(=O)[C@H](Cc2ccc(O)cc2)NC(=O)CCSSC[C@@H](C(=O)N2CCC[C@H]2C(=O)N[C@@H](CCCN=C(N)N)C(=O)NCC(N)=O)NC(=O)[C@H](CC(N)=O)NC1=O (stereo in doubt) | 24.1 | 22.5
CC[C@@H]1NC(=O)[C@H](Cc2ccccc2)NC(=O)[C@H](Cc2ccc(O)cc2)NC(=O)CCSSC[C@@H](C(=O)N2CCC[C@H]2C(=O)N[C@@H](CCCN=C(N)N)C(=O)NCC(N)=O)NC(=O)[C@H](CC(N)=O)NC1=O (stereo in doubt) | 2.1 | 19.7
NC(=O)CNC(=O)[C@H](CCCN=C(N)N)NC(=O)[C@@H]1CCCN1C(=O)[C@@H]1CSSCCC(=O)N[C@@H](Cc2ccc(O)cc2)C(=O)N[C@@H](Cc2ccccc2)C(=O)N[C@@H](CC2CCCCC2)C(=O)N[C@@H](CC(N)=O)C(=O)N1 ([Mpa]YF[Cha]NCPRG-NH2; disulfide 1-6) | 750 | 151
NC(=O)CNC(=O)[C@H](CCCN=C(N)N)NC(=O)[C@@H]1CCCN1C(=O)[C@@H]1CSSCCC(=O)N[C@@H](Cc2ccc(O)cc2)C(=O)N[C@@H](Cc2ccccc2)C(=O)N[C@@H](CCCCN=C(N)N)C(=O)N[C@@H](CC(N)=O)C(=O)N1 (stereo in doubt) | 1390 | 48.2
NC(=O)CNC(=O)[C@H](CCCN=C(N)N)NC(=O)[C@@H]1CCCN1C(=O)[C@@H]1CSSCCC(=O)N[C@@H](Cc2ccc(O)cc2)C(=O)N[C@@H](Cc2ccccc2)C(=O)N[C@@H](Cc2ccc(O)cc2)C(=O)N[C@@H](CC(N)=O)C(=O)N1 (stereo in doubt) | 621 | 36.9
